Laboratory results reported in ChEMBL document CHEMBL1157816, “Action of a pentacyclic triterpenoid, maslinic acid, against Toxoplasma gondii” (J Nat Prod, 2010).
pIC50: −log10 of the molar value. Active and inactive are the calls of the source. The calls are words filed in the database; no cut-off is given here.

Assays:
[1] = Toxicity in african green monkey Vero cells by alamar blue assay; type: cell-based; details: chlorocebus sabaeus, read-out: LD50 (the source's name)
Procedure, shortened: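 Semiconfluent Vero cells (1 × 10^4/well; DMEM, 10% heat-inactivated FCS, 2 mM glutamine, penicillin/streptomycin) exposed to compound dilutions (3.9-500 µM series) with Alamar Blue for 24 h, 37 °C, 5% CO2. Controls are medium, AB and drug blanks, plus cells with DMSO. Percent AB reduction is read from absorbance at 570/600 nm against the DMSO control by the manufacturer's formula. LD50 reported as mean ± SEM.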

Toxoplasma gondii [2] = assay: Antimicrobial activity against Toxoplasma gondii RH tachyzoites assessed as inhibition of parasite invasion of african green monkey Vero cells pretreated for 1 hr before cell infection measured 24 to 48 hrs post infection; type: functional
Procedure, shortened: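 RH tachyzoites (mouse ascites, passaged in Vero cells, needle- and 5 µm filter-purified), 2.5 × 10^5 pretreated 1 h at 37 °C in medium with compound (250-15.6 µM) or DMSO control. They then infect semiconfluent Vero cells at 10 parasites/cell, 37 °C, 5% CO2. Medium is replaced. Slides are methanol-fixed and Diff-Quick stained at 24 and 48 h. Percent parasitised is scored by light microscopy in 500 cells/slide, three repeats, mean ± SEM, giving ID50.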

Toxoplasma gondii [3] = assay: Antimicrobial activity against Toxoplasma gondii RH tachyzoites assessed as inhibition of parasite invasion of african green monkey Vero cells pretreated for 1 hr before cell infection measured 24 hrs post infection; type: functional; details: read-out: ID50 (the source's name)
Procedure, shortened: (§1)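 Purified RH tachyzoites (2.5 × 10^5) pretreated 1 h at 37 °C in medium with compound (250-15.6 µM) or DMSO control. They then infected semiconfluent Vero cells at 10 parasites/cell (37 °C, 5% CO2), after which medium was replaced. Slides fixed in methanol at 24 or 48 h and stained with Diff-Quick. Percentage parasitism from 500 cells per slide by light microscopy; three repeats; mean ± SEM; ID50 reported.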

Toxoplasma gondii [4] = assay: Antimicrobial activity against Toxoplasma gondii RH tachyzoites assessed as inhibition of parasite invasion of african green monkey Vero cells pretreated for 1 hr before cell infection measured 48 hrs post infection; type: functional; details: read-out: ID50 (the source's name); procedure, shortened: as §1
Toxoplasma gondii [5] = assay: Antimicrobial activity against Toxoplasma gondii RH tachyzoites assessed as inhibition of parasite gliding motility at 50 uM pretreated for 15 mins; type: functional
Procedure, shortened: (§2)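 RH-strain tachyzoites (passaged in Balb/c mice and Vero cells, filter-purified) pretreated 15 min at 37 °C with compound at 50, 25 or 10 µM; DMSO at maximum solvent level as control. Slides coated with 0.1% poly-L-lysine in PBS pH 7.2. Fixed in 4% formaldehyde/0.02% glutaraldehyde, stained with anti-SAG-1 (P30) mAb 1/50 plus FITC anti-IgG 1/100; trail number and length scored by confocal microscopy.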

Toxoplasma gondii [6] = assay: Antimicrobial activity against Toxoplasma gondii RH tachyzoites assessed as inhibition of parasite gliding motility pretreated for 15 mins; type: functional; procedure, shortened: as §2
Vero [7] = assay: Inhibition of serine protease in excreted-secreted products fraction of Toxoplasma gondii RH tachyzoites infected in african green monkey Vero cells by SDS-PAGE and zymography; type: cell-based
Procedure, shortened: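 Purified tachyzoites (6 × 10^7/100 µL DMEM without serum) pretreated 15 min at room temperature with compound at various concentrations. Micronemal secretion is induced at 37 °C with 200 mM ethanol, then the parasites are pelleted and secretion stopped on ice. The ESP fraction goes in nonreducing sample buffer onto 12% SDS-PAGE with 0.1% gelatin, run at 90 V, 4 °C. The gel gets 2.5% Triton X-100 for 60 min, then develops overnight at 37 °C (50 mM Tris-HCl, 10 mM CaCl2, pH 6.8). Coomassie stain.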

Vero [8] = assay: Inhibition of serine protease in excreted-secreted products fraction of […] secretion proteins of Toxoplasma gondii RH tachyzoites infected in african green monkey Vero cells by SDS-PAGE and zymography; type: cell-based
Procedure, shortened: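 Tachyzoites (6 × 10^7 in 100 µL serum-free DMEM) pretreated 15 min at room temperature with compound at various concentrations. Micronemal secretion induced at 37 °C with 200 mM ethanol and stopped on ice after centrifugation. The ESP fraction was run in nonreducing 12% SDS-PAGE containing 0.1% gelatin at 90 V, 4 °C. Gel washed in 2.5% Triton X-100, developed overnight at 37 °C in Tris/CaCl2 pH 6.8 and Coomassie-stained; cleared bands read as activity.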

Toxoplasma gondii [9] = assay: Cytopathic effect against Toxoplasma gondii RH extracellular tachyzoites infected in african green monkey Vero cells assessed as induction of morphological changes at 25 uM after 4 hrs by electron microscopy; type: functional, organism-based
Procedure, shortened: (§3)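 Purified extracellular tachyzoites exposed to 25 µM compound for 4 or 8 h. Fixed in 2.5% glutaraldehyde in cacodylate buffer, postfixed 30 min in 1% buffered OsO4, dehydrated and embedded in Spurr resin. Ultrathin sections stained with 8% uranyl acetate then 0.2% lead citrate and examined by transmission electron microscopy.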

Toxoplasma gondii [10] = assay: Cytopathic effect against Toxoplasma gondii RH extracellular tachyzoites infected in african green monkey Vero cells assessed as induction of morphological changes at 25 uM after 8 hrs by electron microscopy; type: functional, organism-based; procedure, shortened: as §3
Toxoplasma gondii [11] = assay: Cytopathic effect against Toxoplasma gondii RH intracellular tachyzoites infected in african green monkey Vero cells assessed as induction of morphological changes at 25 uM by electron microscopy; type: functional, organism-based
Procedure, shortened: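 Vero cultures infected 24 h, then treated with 25 µM compound for 8 h. Fixed in 2.5% glutaraldehyde in cacodylate buffer, scraped, postfixed 30 min in 1% OsO4 and embedded in Spurr resin. Sections stained with uranyl acetate and lead citrate and viewed by TEM.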

Toxoplasma gondii [12] = assay: Antimicrobial activity against Toxoplasma gondii RH tachyzoites assessed as inhibition of parasite gliding motility at 10 uM pretreated for 15 mins; type: functional; procedure, shortened: as §2
Toxoplasma gondii [13] = assay: Antimicrobial activity against Toxoplasma gondii RH tachyzoites assessed as inhibition of parasite gliding motility at 25 uM pretreated for 15 mins; type: functional; procedure, shortened: as §2

Row | SMILES | CC50 [1] [µM] | inhibition (Toxoplasma gondii [2]) | pIC50 (Toxoplasma gondii [3]) | pIC50 (Toxoplasma gondii [4]) | inhibition at 50 µM (Toxoplasma gondii [5]) [%] | inhibition (Toxoplasma gondii [6]) | inhibition (INH) (Toxoplasma gondii [6]) [%] | inhibition (Vero [7]) | inhibition (Vero [8]) | inhibition (Toxoplasma gondii [9]) | inhibition (Toxoplasma gondii [10]) | inhibition (Toxoplasma gondii [11]) | inhibition at 10 µM (Toxoplasma gondii [12]) [%] | inhibition at 25 µM (Toxoplasma gondii [13]) [%]
1 | NCCc1ccc(S(=O)(=O)F)cc1 | 36.9 |  |  |  |  |  |  |  |  |  |  |  |  | 
2 | CC1(C)CC[C@]2(C(=O)O)CC[C@]3(C)C(=CC[C@@H]4[C@@]5(C)C[C@@H](O)[C@H](O)C(C)(C)[C@@H]5CC[C@]43C)[C@@H]2C1 [MASLINIC ACID] | 237 | Dose-dependent effect | 4.34 | 5.10 | ≥ 100 | Dose-dependent effect | 100 | Dose-dependent effect | Active | Active | Active | Active | 58.8 | 59.7
3 | O=S(=O)(F)Cc1ccccc1 [PHENYLMETHYLSULFONYLFLUORIDE] | 133 |  |  |  |  |  |  | Dose-dependent effect |  |  |  |  |  | 
